Key:
Assay in all cases: two-electrode voltage clamp, Xenopus oocytes
Format in all cases: cell-based
[1] = molecular target: α2β3γ2 GABAA receptor (rat, oocytes) (Rattus norvegicus, UniProt P18508+P23576); conditions: read-out: α2
How it was run: (§1)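 Oocytes from Xenopus laevis were injected with mRNA made from rat GABAA subunit cDNAs. Two-electrode voltage clamp was done at room temperature, holding at −60 mV, with electrodes filled with […]. Cells were perfused at 6 ml/min with Ringer (90 mM NaCl, 5 mM HEPES pH 7.4, 1 mM MgCl2, KCl, CaCl2). Drug in 0.1% DMSO final was pre-applied for 30 sec, then co-applied with GABA until peak, with washes of up to 15 min.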

[2] = molecular target: α3β3γ2 GABAA receptor (rat, oocytes) (Rattus norvegicus, UniProt P18508+P20236); conditions: read-out: α3
How it was run: as §1

[3] = molecular target: α1β3γ2 GABAA receptor (rat, oocytes) (Rattus norvegicus, UniProt P18508+P62813); conditions: read-out: α1
How it was run: as §1

[4] = molecular target: α5β3γ2 GABAA receptor (rat, oocytes) (Rattus norvegicus, UniProt P18508+P19969); conditions: read-out: α5
How it was run: as §1

α5β3γ2 GABAA receptor (rat, oocytes), sequence (P19969 26-464): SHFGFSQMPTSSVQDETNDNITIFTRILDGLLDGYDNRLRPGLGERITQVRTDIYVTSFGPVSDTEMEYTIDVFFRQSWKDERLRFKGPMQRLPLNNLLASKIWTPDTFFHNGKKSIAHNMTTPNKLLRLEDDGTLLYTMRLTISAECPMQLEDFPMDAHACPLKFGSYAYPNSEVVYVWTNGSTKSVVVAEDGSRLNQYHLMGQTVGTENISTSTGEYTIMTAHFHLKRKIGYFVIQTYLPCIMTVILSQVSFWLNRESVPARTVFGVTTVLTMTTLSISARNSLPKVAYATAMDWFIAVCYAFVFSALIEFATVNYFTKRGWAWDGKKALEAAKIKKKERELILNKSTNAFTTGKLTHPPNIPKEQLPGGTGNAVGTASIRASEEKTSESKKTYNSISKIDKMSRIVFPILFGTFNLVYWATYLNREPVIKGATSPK
α5β3γ2 GABAA receptor (rat, oocytes), sequence (P18508 39-466): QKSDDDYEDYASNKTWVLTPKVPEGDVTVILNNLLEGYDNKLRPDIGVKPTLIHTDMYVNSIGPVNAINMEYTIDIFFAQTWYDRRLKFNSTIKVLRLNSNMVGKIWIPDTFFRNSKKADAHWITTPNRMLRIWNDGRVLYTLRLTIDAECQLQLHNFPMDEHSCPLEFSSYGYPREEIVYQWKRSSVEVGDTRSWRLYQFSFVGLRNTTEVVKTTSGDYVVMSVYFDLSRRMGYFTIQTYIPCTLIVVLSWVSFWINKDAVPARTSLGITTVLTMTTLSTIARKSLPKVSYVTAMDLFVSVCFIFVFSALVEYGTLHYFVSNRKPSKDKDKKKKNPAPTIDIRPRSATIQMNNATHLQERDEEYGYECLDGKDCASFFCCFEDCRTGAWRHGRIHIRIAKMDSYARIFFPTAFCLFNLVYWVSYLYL
α5β3γ2 GABAA receptor (rat, oocytes), sequence (P63079 26-473 partner): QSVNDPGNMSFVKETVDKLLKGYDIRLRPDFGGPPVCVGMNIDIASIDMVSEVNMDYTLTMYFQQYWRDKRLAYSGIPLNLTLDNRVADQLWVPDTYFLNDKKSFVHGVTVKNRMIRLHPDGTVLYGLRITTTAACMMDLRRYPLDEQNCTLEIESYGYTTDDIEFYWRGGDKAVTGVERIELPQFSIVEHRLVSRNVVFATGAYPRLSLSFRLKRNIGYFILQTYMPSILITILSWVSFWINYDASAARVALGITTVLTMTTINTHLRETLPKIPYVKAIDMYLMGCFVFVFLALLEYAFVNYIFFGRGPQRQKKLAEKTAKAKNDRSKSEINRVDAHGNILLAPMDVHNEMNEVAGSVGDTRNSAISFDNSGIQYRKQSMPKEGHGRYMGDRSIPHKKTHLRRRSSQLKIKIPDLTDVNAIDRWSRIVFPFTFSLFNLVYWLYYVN
α3β3γ2 GABAA receptor (rat, oocytes), sequence (P20236 29-493): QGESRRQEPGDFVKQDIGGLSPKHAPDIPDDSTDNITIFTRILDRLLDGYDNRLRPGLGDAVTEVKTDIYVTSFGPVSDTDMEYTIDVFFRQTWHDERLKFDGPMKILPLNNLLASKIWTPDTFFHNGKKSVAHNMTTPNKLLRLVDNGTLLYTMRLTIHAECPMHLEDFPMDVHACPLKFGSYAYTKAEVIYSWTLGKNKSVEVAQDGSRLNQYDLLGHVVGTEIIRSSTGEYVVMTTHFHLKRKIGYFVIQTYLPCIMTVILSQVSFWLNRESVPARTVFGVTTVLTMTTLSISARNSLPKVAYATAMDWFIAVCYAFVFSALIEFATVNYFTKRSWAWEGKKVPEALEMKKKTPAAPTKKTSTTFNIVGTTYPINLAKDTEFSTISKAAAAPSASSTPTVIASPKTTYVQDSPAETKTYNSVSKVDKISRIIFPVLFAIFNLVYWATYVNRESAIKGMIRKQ
α3β3γ2 GABAA receptor (rat, oocytes), sequence (P18508 39-466): as the sequence (P18508 39-466) above
α3β3γ2 GABAA receptor (rat, oocytes), sequence (P63079 26-473 partner): as the sequence (P63079 26-473 partner) above
α1β3γ2 GABAA receptor (rat, oocytes), sequence (P62813 28-455): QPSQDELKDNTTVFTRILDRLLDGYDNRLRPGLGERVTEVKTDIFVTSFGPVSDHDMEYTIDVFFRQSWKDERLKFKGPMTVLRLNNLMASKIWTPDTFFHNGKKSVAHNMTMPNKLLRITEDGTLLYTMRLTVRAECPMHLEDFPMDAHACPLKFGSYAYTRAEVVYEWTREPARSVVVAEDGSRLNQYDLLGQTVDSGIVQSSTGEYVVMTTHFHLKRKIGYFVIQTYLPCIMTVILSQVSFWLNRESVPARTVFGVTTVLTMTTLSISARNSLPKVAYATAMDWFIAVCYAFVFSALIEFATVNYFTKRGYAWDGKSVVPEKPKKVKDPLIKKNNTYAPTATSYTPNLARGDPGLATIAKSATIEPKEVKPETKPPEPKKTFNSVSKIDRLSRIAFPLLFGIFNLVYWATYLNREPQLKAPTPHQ
α1β3γ2 GABAA receptor (rat, oocytes), sequence (P18508 39-466): as the sequence (P18508 39-466) above
α1β3γ2 GABAA receptor (rat, oocytes), sequence (P63079 26-473 partner): as the sequence (P63079 26-473 partner) above
α2β3γ2 GABAA receptor (rat, oocytes), sequence (P23576 29-451): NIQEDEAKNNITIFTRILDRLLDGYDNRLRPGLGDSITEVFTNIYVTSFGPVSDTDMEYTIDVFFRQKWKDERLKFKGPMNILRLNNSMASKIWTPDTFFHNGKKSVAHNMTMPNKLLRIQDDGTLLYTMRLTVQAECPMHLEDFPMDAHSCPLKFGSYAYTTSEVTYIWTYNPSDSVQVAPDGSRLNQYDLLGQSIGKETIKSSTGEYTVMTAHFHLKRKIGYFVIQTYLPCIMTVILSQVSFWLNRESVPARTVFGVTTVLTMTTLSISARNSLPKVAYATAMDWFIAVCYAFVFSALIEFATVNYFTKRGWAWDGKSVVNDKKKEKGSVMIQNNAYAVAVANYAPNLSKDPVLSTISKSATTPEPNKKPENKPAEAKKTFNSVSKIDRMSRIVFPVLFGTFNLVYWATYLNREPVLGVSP
α2β3γ2 GABAA receptor (rat, oocytes), sequence (P18508 39-466): as the sequence (P18508 39-466) above
α2β3γ2 GABAA receptor (rat, oocytes), sequence (P63079 26-473 partner): as the sequence (P63079 26-473 partner) above

Compound | activity at 1 µM [1] [%] | activity at 1 µM [2] [%] | activity at 1 µM [3] [%] | activity at 1 µM [4] [%]
CN1C(=O)CN=C(c2ccccc2)c2cc(Cl)ccc21 [Diazepam] | 536 | 752 | 314 | 342
C#Cc1ccc2c(c1)C(c1ccccc1F)=N[C@@H](C)c1c(C(=O)OCC)ncn1-2 [SH-053-2'F-S-CH3, (S)-8-ethynyl-6-(2-fluoro-phenyl)-4-methyl-4H-2,5,10b-triaza-benzo[e]azulene-3-carboxylic acid ethyl ester] | – | – | – | 389
